Source: ChEMBL document CHEMBL1828498, “Identification and characterization of a novel integrin-linked kinase inhibitor” (J Med Chem, 2011)
pIC50: −log10 of the molar value. Active and inactive are the calls of the source. The rule behind the calls is not given here.

Legend:
[1] = tested on: 3-phosphoinositide dependent protein kinase-2, PDK2; experiment: Inhibition of PDK2 in human PC3 cells assessed as Akt Ser-473 dephosphorylation by Western blot analysis; type: functional, cell-based; settings: PC-3
Summary of the method: (§1)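 Cells exposed 24 h in 5% FBS medium, final DMSO 0.1%; lysed in 1% SDS/10 mM EDTA/50 mM Tris pH 8.1, equal protein on SDS-PAGE, nitrocellulose, primary antibody 1:1000 at 4°C for 2 h, HRP secondary 1:5000, ECL detection; blots representative of three independent experiments.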

MDA-MB-468 = experiment: Antiproliferative activity against human MDA-MB-468 cells assessed as suppression of cell viability by MTT assay; type: functional, cell-based
Summary of the method: (§2)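 Cancer lines seeded 5000/well and nonmalignant PrEC/MEC 8000/well in 10% FBS, 24 h before treatment. Compound exposure 24 h in 5% FBS medium, 0.1% final DMSO. MTT (0.25 mg/mL) for 1 h at 37°C, dye solubilized in DMSO, absorbance read at 570 nm. Mean ± SD, n = 6.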

MCF7 = experiment: Antiproliferative activity against human MCF7 cells assessed as suppression of cell viability by MTT assay; type: functional, cell-based; summary of the method: as §2
[2] = molecular target: Rapamycin-insensitive companion of mTOR (Homo sapiens) (UniProt Q6R327); experiment: Inhibition of mTORC2 in human PC3 cells assessed as SGK1 phosphorylation by Western blot analysis; type: cell-based; settings: PC-3; summary of the method: as §1
[3] = molecular target: Rapamycin-insensitive companion of mTOR (Homo sapiens) (UniProt Q6R327); experiment: Inhibition of mTORC2 in human MDA-MB-231 cells assessed as PKCalpha phosphorylation by Western blot analysis; type: cell-based; summary of the method: as §1
PC-3 [4] = experiment: Reduction in YB-1 mRNA expression in human PC3 cells after 24 hrs by RT-PCR analysis; type: functional, cell-based
Summary of the method: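 PC-3, PC-3/CA-ILK, SKBR3 and SKBR3/CA-ILK cells treated 24 h in 5% FBS medium; total RNA from 1 × 10^6 cells by Trizol, 1 μg reverse-transcribed, then PCR with gene-specific primers and β-actin reference.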

PC-3 [5] = experiment: Reduction in HER2 concentration in human PC3 cells after 24 hrs by Western blot analysis; type: functional, cell-based
Summary of the method: (§3)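 PC-3 versus stable PC-3/CA-ILK, or SKBR3 versus transient SKBR3/CA-ILK (electroporation, used 48 h after), treated 24 h in 5% FBS medium; immunoblotting with ECL; representative of three experiments.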

PC-3 [6] = experiment: Reduction in EGFR concentration in human PC3 cells expressing constitutively active ILK after 24 hrs by Western blot analysis; type: functional, cell-based; summary of the method: as §3
[7] = molecular target: RAC-alpha serine/threonine-protein kinase (Homo sapiens) (UniProt P31749); experiment: Inhibition of Akt at 5 uM assessed as remaining activity
Summary of the method: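 Panel of 20 recombinant kinases, profiled by a commercial vendor.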

[8] = molecular target: T1, Scaffold protein ILK (Homo sapiens) (UniProt Q13418); experiment: Inhibition of ILK in human PC3 cells assessed as decrease in phosphorylated JNK concentration by Western blot analysis; type: cell-based; settings: PC-3
T1 sequence (whole entry): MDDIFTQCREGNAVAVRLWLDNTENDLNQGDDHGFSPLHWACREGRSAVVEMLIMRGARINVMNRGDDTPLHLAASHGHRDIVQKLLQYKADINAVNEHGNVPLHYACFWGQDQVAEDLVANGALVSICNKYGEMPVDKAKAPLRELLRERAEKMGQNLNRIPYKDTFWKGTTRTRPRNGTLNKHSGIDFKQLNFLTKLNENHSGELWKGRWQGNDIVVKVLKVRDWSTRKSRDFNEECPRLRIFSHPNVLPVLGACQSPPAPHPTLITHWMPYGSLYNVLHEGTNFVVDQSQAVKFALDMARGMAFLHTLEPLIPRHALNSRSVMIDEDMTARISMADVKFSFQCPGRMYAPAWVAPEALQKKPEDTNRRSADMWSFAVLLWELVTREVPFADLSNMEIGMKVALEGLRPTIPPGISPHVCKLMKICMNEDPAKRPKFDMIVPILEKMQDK
Summary of the method: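 PC-3 cells exposed to graded concentrations for 24 h in 5% FBS medium. Immunoblotting for phospho-Tyr397-FAK, ERK1/2, p38 and JNK. Lysis in 1% SDS buffer, primary antibody 1:1000 at 4°C for 2 h, ECL. Three independent experiments.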

[9] = molecular target: T1, Scaffold protein ILK (Homo sapiens); experiment: Inhibition of ILK in human PC3 cells expressing constitutively active ILK assessed as decrease in phosphorylated ERK1/2 concentration by Western blot analysis; type: cell-based; settings: PC-3
Summary of the method: (§4)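 Stable PC-3 clones expressing GFP-CA-ILK (G418 250 μg/mL selection, GFP sorting) treated 24 h in 5% FBS medium. Phospho-ERK1/2 and phospho-p38 detected by immunoblot with ECL. Representative of three experiments.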

[10] = molecular target: T1, Scaffold protein ILK (Homo sapiens); experiment: Inhibition of ILK in human PC3 cells expressing constitutively active ILK assessed as decrease in phosphorylated p38 concentration by Western blot analysis; type: cell-based; settings: PC-3; summary of the method: as §4
Mus musculus = experiment: Inhibition of phosphorylation of Ser-437-Akt in human PC3 cells xenografted nude mouse tumor lysate at 25 mg/kg, po administered for 35 days by Western blot analysis; type: functional, organism-based; set-up: dose 25 mg/kg; settings: Neoplasm, PC-3
Summary of the method: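 Tumors harvested at terminal sacrifice after 35 days of daily oral dosing, snap-frozen and stored at -80°C; lysates immunoblotted, three representative tumors per group.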

[11] = molecular target: T2, 3-phosphoinositide-dependent protein kinase 1 (Homo sapiens) (UniProt O15530); experiment: Inhibition of PDK2 in human MDA-MB-231 cells assessed as Akt Thr-308 dephosphorylation by Western blot analysis; type: functional, cell-based; summary of the method: as §1
T2 sequence (whole entry): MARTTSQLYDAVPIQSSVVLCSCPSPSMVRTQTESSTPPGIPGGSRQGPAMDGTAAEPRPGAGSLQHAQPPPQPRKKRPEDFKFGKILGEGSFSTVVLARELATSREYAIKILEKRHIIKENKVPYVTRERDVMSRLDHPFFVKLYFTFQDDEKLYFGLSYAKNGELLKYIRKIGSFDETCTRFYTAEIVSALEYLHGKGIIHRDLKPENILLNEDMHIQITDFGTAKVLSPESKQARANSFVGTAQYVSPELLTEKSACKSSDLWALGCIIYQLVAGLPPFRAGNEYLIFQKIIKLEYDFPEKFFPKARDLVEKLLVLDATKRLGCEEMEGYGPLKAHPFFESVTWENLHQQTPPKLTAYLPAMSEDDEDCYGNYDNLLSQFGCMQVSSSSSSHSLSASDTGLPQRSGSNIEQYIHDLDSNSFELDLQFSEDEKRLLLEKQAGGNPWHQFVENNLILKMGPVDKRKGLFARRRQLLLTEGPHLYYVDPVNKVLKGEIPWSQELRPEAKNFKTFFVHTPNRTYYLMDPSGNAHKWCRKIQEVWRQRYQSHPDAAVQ

Rapamycin-insensitive companion of mTOR (Homo sapiens), sequence (Q6R327 whole entry): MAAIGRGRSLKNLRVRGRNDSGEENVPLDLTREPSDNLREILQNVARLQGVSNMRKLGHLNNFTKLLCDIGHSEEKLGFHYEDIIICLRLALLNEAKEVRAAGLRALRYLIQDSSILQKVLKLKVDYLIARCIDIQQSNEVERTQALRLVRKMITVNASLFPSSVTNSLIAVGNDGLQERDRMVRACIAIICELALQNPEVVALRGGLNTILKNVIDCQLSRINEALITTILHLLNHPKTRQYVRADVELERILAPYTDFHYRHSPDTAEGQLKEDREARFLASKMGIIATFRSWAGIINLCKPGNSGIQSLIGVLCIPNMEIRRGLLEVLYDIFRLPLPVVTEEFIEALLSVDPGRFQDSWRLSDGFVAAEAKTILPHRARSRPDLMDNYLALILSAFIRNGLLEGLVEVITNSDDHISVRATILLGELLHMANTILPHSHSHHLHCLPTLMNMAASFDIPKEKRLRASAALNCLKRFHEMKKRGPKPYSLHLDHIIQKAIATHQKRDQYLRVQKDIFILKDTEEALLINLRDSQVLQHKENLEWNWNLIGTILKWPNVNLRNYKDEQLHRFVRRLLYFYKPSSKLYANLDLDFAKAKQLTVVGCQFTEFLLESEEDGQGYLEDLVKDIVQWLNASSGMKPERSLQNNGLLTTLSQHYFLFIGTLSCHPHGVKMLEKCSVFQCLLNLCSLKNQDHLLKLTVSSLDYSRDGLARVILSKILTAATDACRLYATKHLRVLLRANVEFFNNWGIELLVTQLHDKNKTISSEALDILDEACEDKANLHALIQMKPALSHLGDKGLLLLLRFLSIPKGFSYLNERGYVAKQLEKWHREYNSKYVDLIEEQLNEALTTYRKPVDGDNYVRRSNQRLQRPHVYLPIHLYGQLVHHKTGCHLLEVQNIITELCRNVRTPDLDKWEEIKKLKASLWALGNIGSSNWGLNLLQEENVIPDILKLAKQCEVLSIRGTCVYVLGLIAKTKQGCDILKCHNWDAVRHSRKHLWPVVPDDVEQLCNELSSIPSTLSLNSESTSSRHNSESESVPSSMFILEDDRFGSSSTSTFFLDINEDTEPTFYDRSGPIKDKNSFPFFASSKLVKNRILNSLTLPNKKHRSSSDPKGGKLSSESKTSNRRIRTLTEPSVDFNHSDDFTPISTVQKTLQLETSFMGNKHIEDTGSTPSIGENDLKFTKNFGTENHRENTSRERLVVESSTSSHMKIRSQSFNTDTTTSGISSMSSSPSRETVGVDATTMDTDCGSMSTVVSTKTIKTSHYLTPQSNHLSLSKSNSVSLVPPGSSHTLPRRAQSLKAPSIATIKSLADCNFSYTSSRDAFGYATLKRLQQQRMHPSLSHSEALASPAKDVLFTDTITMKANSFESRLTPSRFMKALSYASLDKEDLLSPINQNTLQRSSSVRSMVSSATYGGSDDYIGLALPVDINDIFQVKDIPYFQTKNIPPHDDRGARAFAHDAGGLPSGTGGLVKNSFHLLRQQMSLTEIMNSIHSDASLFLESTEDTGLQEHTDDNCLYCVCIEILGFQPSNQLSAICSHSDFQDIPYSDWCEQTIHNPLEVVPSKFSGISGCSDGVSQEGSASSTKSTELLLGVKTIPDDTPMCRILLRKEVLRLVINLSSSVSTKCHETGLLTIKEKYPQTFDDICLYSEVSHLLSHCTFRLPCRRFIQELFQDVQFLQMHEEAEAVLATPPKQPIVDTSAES
RAC-alpha serine/threonine-protein kinase (Homo sapiens), sequence (P31749 whole entry): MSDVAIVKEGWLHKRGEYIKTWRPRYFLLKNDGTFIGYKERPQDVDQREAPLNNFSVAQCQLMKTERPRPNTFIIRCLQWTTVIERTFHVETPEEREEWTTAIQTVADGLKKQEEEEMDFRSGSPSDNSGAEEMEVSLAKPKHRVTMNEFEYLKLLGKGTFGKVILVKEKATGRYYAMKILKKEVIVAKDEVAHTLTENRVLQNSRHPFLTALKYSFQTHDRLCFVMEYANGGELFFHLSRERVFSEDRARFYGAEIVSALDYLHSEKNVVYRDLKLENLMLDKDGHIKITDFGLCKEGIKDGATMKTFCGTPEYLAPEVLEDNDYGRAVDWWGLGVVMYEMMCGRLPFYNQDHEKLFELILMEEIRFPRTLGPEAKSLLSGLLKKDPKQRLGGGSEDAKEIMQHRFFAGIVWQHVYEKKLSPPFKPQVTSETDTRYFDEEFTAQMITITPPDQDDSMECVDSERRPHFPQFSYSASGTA

pIC50 (MDA-MB-468): 5.82
pIC50 (MCF7): 5.60
inhibition [2]: inactive
inhibition [3]: inactive
Activity [7]: 88%
inhibition [8]: inactive
inhibition [9]: inactive
inhibition [10]: inactive
inhibition [11]: inactive
SMILES: CNC(=O)CCc1cc(-c2ccc(-c3ccc(C(F)(F)F)cc3)cc2)n(-c2ccc(N3CCNCC3)cc2)n1
inhibition [1]: Dose-dependent effect
Activity (PC-3 [4]): Dose-dependent effect
Activity (PC-3 [5]): Dose-dependent effect
Activity (PC-3 [6]): inactive
Activity (Mus musculus): Dose-dependent effect
